ChEMBL document CHEMBL3745596, “Chlorophenoxy aminoalkyl derivatives as histamine H(3)R ligands and antiseizure agents” (Bioorg Med Chem, 2016)
The source made the active and inactive calls.

Experiments:
[1] = test system: Mus musculus; assay: Neurotoxicity in CF1 albino mouse at 30 mg/kg, ip after 0.5 hrs by rotarod test; type: toxicity, organism-based; settings: in vivo
How it was run: (§1)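 Rotarod neurotoxicity in male albino CF-1 mice dosed ip with compound suspended in 0.5% methylcellulose. Animal placed on a 1 inch diameter knurled plastic rod rotating at 6 rpm. Neurotoxicity scored when the animal falls off three times within 1 min. Readout is number of animals toxic/number tested at the stated time after dosing. TD50 with 95% confidence interval from the quantitative study.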

[2] = molecular target: T1, Histamine H3 receptor (Homo sapiens, UniProt Q9Y5N1); assay: Displacement of [3H]-Nalpha-methylhistamine from human recombinant histamine H3 receptor expressed in HEK293 cells after 90 mins; type: cell-based
T1 sequence (Q9Y5N1 whole entry): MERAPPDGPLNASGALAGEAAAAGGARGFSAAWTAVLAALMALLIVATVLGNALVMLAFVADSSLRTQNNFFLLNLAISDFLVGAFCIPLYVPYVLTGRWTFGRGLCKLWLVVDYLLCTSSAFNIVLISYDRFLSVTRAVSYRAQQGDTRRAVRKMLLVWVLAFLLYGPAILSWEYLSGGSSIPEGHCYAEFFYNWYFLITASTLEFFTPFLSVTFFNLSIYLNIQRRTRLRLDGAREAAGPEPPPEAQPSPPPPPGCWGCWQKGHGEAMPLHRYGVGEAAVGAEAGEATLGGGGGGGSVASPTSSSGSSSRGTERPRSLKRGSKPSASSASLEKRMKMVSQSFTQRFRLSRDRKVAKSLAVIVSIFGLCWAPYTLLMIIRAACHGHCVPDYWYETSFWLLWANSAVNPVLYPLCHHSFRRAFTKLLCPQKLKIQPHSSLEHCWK

[3] = test system: Mus musculus; assay: Anticonvulsant activity in CF1 albino mouse assessed as protection against 6 Hz-psychomotor-induced seizure at 50 mg/kg, ip after 0.25 hrs; type: functional, organism-based
How it was run: (§2)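 Male CF-1 mice, ip suspension in 0.5% methylcellulose. Corneal stimulation 0.2 ms monopolar rectangular pulses at 6 Hz, 32 mA for 3 s via constant-current device; mice without minimal clonic phase seizure counted protected. Groups of four; read at 0.25, 0.5, 1, 2, 4 h; result as protected/tested.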

[4] = test system: Mus musculus; assay: Neurotoxicity in CF1 albino mouse at 30 mg/kg, ip after 4 hrs by rotarod test; type: toxicity, organism-based; settings: in vivo; how it was run: as §1
[5] = test system: Rattus norvegicus; assay: Anticonvulsant activity in Sprague-Dawley rat assessed as protection against maximal electroshock-induced seizure at 30 mg/kg, po; type: functional
[6] = test system: Mus musculus; assay: Anticonvulsant activity in CF1 albino mouse assessed as protection against subcutaneous pentetrazole-induced seizure at 100 mg/kg, ip after 0.5 hrs; type: functional, organism-based
How it was run: (§3)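 Male CF-1 mice, ip in 0.5% methylcellulose; pentetrazole at CD97 (85 mg/kg) injected subcutaneously in a loose fold of neck skin. Observed 30 min; absence of even a threshold seizure (single clonic spasm lasting at least 5 s) counted as protection. Scored protected/tested, or ED50.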

[7] = test system: Mus musculus; assay: Anticonvulsant activity in CF1 albino mouse assessed as protection against subcutaneous pentetrazole-induced seizure at 30 mg/kg, ip after 0.5 hrs; type: functional, organism-based; how it was run: as §3
[8] = test system: Mus musculus; assay: Anticonvulsant activity in CF1 albino mouse assessed as protection against maximal electroshock-induced seizure at 100 mg/kg, ip after 4 hrs; type: functional, organism-based
How it was run: (§4)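 Male CF-1 mice dosed ip as suspension in 0.5% methylcellulose. Corneal electrodes deliver 60 Hz alternating current, 50 mA for […], after a drop of 0.5% tetracaine HCl in 0.9% NaCl per eye. Protection means abolition of hindlimb tonic extension; scored as protected/tested, or ED50 with 95% confidence interval.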

[9] = test system: Mus musculus; assay: Anticonvulsant activity in CF1 albino mouse assessed as protection against maximal electroshock-induced seizure at 30 mg/kg, ip after 4 hrs; type: functional, organism-based; how it was run: as §4
[10] = test system: Mus musculus; assay: Neurotoxicity in CF1 albino mouse assessed as death at 300 mg/kg, ip after 0.5 hrs by rotarod test; type: toxicity, organism-based; settings: in vivo
How it was run: (§5)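 Male albino CF-1 mice dosed ip with compound suspended in 0.5% methylcellulose, then placed on a 1-inch knurled plastic rod turning at 6 rpm. A fall three times within 1 min counted as neurotoxicity. Observations were made at 0.5 h and 4 h after dosing. Result given as animals showing toxicity per animals tested, with the kind of toxicity recorded.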

[11] = test system: Mus musculus; assay: Anticonvulsant activity in CF1 albino mouse assessed as protection against maximal electroshock-induced seizure at 3 mg/kg, ip after 0.5 hrs; type: functional, organism-based; how it was run: as §4
[12] = test system: Mus musculus; assay: Anticonvulsant activity in CF1 albino mouse assessed as protection against 6 Hz-psychomotor-induced seizure at 50 mg/kg, ip after 4 hrs; type: functional, organism-based; how it was run: as §2
[13] = test system: Mus musculus; assay: Anticonvulsant activity in CF1 albino mouse assessed as protection against maximal electroshock-induced seizure at 10 mg/kg, ip after 0.5 hrs; type: functional, organism-based; how it was run: as §4
[14] = test system: Mus musculus; assay: Neurotoxicity in CF1 albino mouse at 300 mg/kg, ip after 4 hrs by rotarod test; type: toxicity, organism-based; settings: in vivo; how it was run: as §1
[15] = test system: Mus musculus; assay: Anticonvulsant activity in CF1 albino mouse assessed as protection against 6 Hz-psychomotor-induced seizure at 50 mg/kg, ip after 1 hr; type: functional, organism-based; how it was run: as §2
[16] = test system: Mus musculus; assay: Anticonvulsant activity in CF1 albino mouse assessed as protection against maximal electroshock-induced seizure at 100 mg/kg, ip after 0.5 hrs; type: functional, organism-based; how it was run: as §4
[17] = test system: Mus musculus; assay: Anticonvulsant activity in CF1 albino mouse assessed as protection against maximal electroshock-induced seizure at 30 mg/kg, ip after 0.5 hrs; type: functional, organism-based; how it was run: as §4
[18] = test system: Mus musculus; assay: Anticonvulsant activity in CF1 albino mouse assessed as protection against 6 Hz-psychomotor-induced seizure at 50 mg/kg, ip after 0.5 hrs; type: functional, organism-based; how it was run: as §2
[19] = test system: Mus musculus; assay: Anticonvulsant activity in CF1 albino mouse assessed as protection against subcutaneous pentetrazole-induced seizure at 30 mg/kg, ip after 4 hrs; type: functional, organism-based; how it was run: as §3
[20] = test system: Mus musculus; assay: Neurotoxicity in CF1 albino mouse at 50 mg/kg, ip after 4 hrs by rotarod test; type: toxicity, organism-based; settings: in vivo; how it was run: as §1
[21] = test system: Mus musculus; assay: Neurotoxicity in CF1 albino mouse at 50 mg/kg, ip after 1 hr by rotarod test; type: toxicity, organism-based; settings: in vivo; how it was run: as §1
[22] = test system: Mus musculus; assay: Neurotoxicity in CF1 albino mouse assessed as unable to grasp rotarod at 100 mg/kg, ip after 0.5 hrs by rotarod test; type: toxicity, organism-based; settings: in vivo
How it was run: (§6)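 Rotarod neurotoxicity in male CF-1 mice dosed ip as 0.5% methylcellulose suspension: mouse placed on 1 inch knurled rod rotating at 6 rpm; toxicity when the animal falls off three times within 1 min, with other signs noted. Scored as toxic/tested at 0.5 h and 4 h.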

[23] = test system: Mus musculus; assay: Neurotoxicity in CF1 albino mouse at 100 mg/kg, ip after 4 hrs by rotarod test; type: toxicity, organism-based; settings: in vivo; how it was run: as §1
[24] = test system: Mus musculus; assay: Anticonvulsant activity in CF1 albino mouse assessed as protection against subcutaneous pentetrazole-induced seizure at 100 mg/kg, ip after 4 hrs; type: functional, organism-based; how it was run: as §3
[25] = test system: Mus musculus; assay: Neurotoxicity in CF1 albino mouse at 50 mg/kg, ip after 0.5 hrs by rotarod test; type: toxicity, organism-based; settings: in vivo; how it was run: as §1
[26] = test system: Mus musculus; assay: Neurotoxicity in CF1 albino mouse at 3 mg/kg, ip after 0.5 hrs by rotarod test; type: toxicity, organism-based; settings: in vivo; how it was run: as §1
[27] = test system: Mus musculus; assay: Neurotoxicity in CF1 albino mouse at 50 mg/kg, ip after 2 hrs by rotarod test; type: toxicity, organism-based; settings: in vivo; how it was run: as §1
[28] = test system: Mus musculus; assay: Neurotoxicity in CF1 albino mouse at 10 mg/kg, ip after 0.5 hrs by rotarod test; type: toxicity, organism-based; settings: in vivo; how it was run: as §6
[29] = test system: Mus musculus; assay: Neurotoxicity in CF1 albino mouse assessed as unable to grasp rotarod and death at 100 mg/kg, ip after 0.5 hrs by rotarod test; type: toxicity, organism-based; settings: in vivo; how it was run: as §5
[30] = test system: Liver microsome; assay: Drug metabolism in human liver microsomes after 2 hrs by UPLC-MS/MS analysis; type: ADME
How it was run: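 Pooled adult male and female human liver microsomes 1 mg/mL in 0.1 M Tris–HCl pH 7.4 with NADPH regeneration system; started after 5 min preincubation at 37 °C, incubated 2 h at 37 °C, stopped with cold methanol, centrifuged, supernatant analysed by UPLC with ESI tandem quadrupole MS.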

[31] = molecular target: Cytochrome P450 3A4 (Homo sapiens, UniProt P08684); assay: Inhibition of CYP3A4 (unknown origin) up to 10 uM; type: ADME
Sequence of Cytochrome P450 3A4 (P08684 whole entry): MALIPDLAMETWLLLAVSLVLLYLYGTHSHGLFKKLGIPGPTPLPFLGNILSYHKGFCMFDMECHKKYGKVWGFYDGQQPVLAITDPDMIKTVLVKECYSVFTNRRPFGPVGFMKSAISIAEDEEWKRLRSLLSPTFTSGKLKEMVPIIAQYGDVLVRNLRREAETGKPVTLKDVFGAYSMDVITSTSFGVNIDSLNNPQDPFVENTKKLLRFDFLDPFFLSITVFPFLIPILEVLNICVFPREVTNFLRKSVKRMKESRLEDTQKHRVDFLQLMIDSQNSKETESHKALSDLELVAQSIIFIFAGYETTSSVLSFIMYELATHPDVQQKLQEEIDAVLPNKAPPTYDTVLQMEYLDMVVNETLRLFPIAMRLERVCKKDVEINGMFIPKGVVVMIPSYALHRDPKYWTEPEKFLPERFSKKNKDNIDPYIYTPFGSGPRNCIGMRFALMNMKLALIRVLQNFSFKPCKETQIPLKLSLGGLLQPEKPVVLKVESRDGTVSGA

[32] = Antiproliferative activity against human IMR32 cells assessed as cell viability after 48 hrs by formazan EZ4U dye based assay; settings: IMR-32, 48 h
How it was run: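 HEK-293 (1.5 × 10⁴/well) or IMR-32 (2 × 10⁴/well) cells in DMEM with 10% FBS, 37 °C, 5% CO₂, grown 24 h to about 60% confluence; compounds 0.01–250 µM final, DMSO at most 1%, 48 h.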

[33] = molecular target: T1, Histamine H3 receptor; assay: Antagonist activity at human recombinant histamine H3 receptor expressed in HEK293 cells assessed as inhibition of forskolin/(R)(-)-alpha-methylhistamine-induced cAMP accumulation after 1 hr by TR-FRET immunoassay; type: functional, cell-based
How it was run: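 HEK293 cells stably expressing hH3R, stimulated 30 min at room temperature with (R)(-)-α-methylhistamine (15 nM), forskolin and antagonist (0.1 nM–10 µM range) added together. cAMP read by TR-FRET (Eu-cAMP tracer, ULight anti-cAMP antibody, 1 h), converted via cAMP standard curve to % maximal response. Sigmoidal dose–response fit; mean of three experiments, each in triplicate.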

[34] = test system: Mus musculus; assay: Anticonvulsant activity in CF1 albino mouse assessed as protection against 6 Hz-psychomotor-induced seizure at 60 mg/kg, ip after 4 hrs; type: functional, organism-based; how it was run: as §2
[35] = Neuroprotective activity in hippocampal slice (unknown origin) assessed as protection against kainic acid-induced cell death using propidium iodide staining; type: functional; settings: Hippocampus
How it was run: (§7)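 Organotypic hippocampal slice cultures exposed to NMDA or kainic acid alone or with compound; propidium iodide in all wells; PI fluorescence intensity of slices, proportional to cell death, compared with excitotoxin-only slices; qualitative.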

[36] = test system: Mus musculus; assay: Neurotoxicity in CF1 albino mouse at 60 mg/kg, ip after 1 to 4 hrs by rotarod test; type: toxicity, organism-based; settings: in vivo; how it was run: as §1
[37] = test system: Mus musculus; assay: Neurotoxicity in CF1 albino mouse at 30 mg/kg, ip after 0.25 to 4 hrs by rotarod test; type: toxicity, organism-based; settings: in vivo; how it was run: as §1
[38] = test system: Mus musculus; assay: Anticonvulsant activity in CF1 albino mouse assessed as protection against 6 Hz-psychomotor-induced seizure at 30 mg/kg, ip after 0.25 to 4 hrs; type: functional, organism-based; how it was run: as §2
[39] = test system: Rattus norvegicus; assay: Anticonvulsant activity in Sprague-Dawley rat assessed as protection against pilocarpine-induced convulsive status epilepticus at 65 mg/kg, ip; type: functional, organism-based
How it was run: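 Male Sprague Dawley rats (150–180 g) dosed ip, pilocarpine 50 mg/kg ip given; compound dosed immediately at first behavioral Stage 3 seizure or 30 min later. Number protected from Racine Stage 3 or greater seizures recorded.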

[40] = test system: Mus musculus; assay: Neurotoxicity in CF1 albino mouse assessed as death at 100 mg/kg, ip after 0.5 hrs by rotarod test; type: toxicity, organism-based; settings: in vivo; how it was run: as §5
[41] = Neuroprotective activity in hippocampal slice (unknown origin) assessed as protection against NMDA-induced cell death using propidium iodide staining; type: functional; settings: Hippocampus; how it was run: as §7

Compound	Activity [1]	Ki [2] [nM]	Activity [4]	Activity [5]	Activity [6]	Activity [7]	Activity [9]	Activity [10]	Activity [11]	Activity [13]	Activity [14]	Activity [17]	Activity [19]	Activity [23]	Activity [24]	Activity [26]	Activity [28]	further results
CC1CCCN(CCCCCCOc2cccc(Cl)c2)C1.O=C(O)C(=O)O (stereo unspecified)	Non-toxic	174	Non-toxic	inactive	inactive	inactive	inactive	Toxic	inactive	inactive	Non-toxic	Active	inactive	Non-toxic	inactive	Non-toxic	Non-toxic	Activity [3]: inactive; Activity [8]: Active; Activity [12]: inactive; Activity [15]: inactive; Activity [16]: Active; Activity [18]: inactive; Activity [20]: Non-toxic; Activity [21]: Non-toxic; Activity [22]: Toxic; Activity [25]: Non-toxic; Activity [27]: Non-toxic
CC1CCCN(CCCCCOc2ccc(Cl)cc2)C1.O=C(O)C(=O)O (stereo unspecified)	Non-toxic	133	Non-toxic	25%	inactive	inactive	inactive	Toxic	inactive	inactive	Non-toxic	Active	inactive	Non-toxic	inactive	Non-toxic	Non-toxic	Activity [29]: Toxic; Drug metabolism [30]: metabolite_detected; inhibition (INH) [31]: Not Active; IC50 [32]: 89 µM; EC50 [33]: 72 nM
Clc1ccc(OCCCCCCN2CCCCC2)cc1.O=C(O)C(=O)O	–	265	Non-toxic	–	–	inactive	inactive	Toxic	inactive	inactive	Non-toxic	Active	inactive	Non-toxic	–	Non-toxic	Non-toxic	Activity [34]: inactive; Activity [35]: inactive; Activity [36]: Non-toxic; Activity [37]: Non-toxic; Activity [38]: inactive; Activity [39]: Active; Activity [40]: Toxic; Activity [41]: inactive
